SIAE primary – human SIAE inhibition, primary screen; Q9HAT2; SIAE FP-Rh probe binding, fluorescence polarization; inhibition, % at 9.66 µM; 370,000 compounds, 0.69% hits;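 active = inhibition above a cutoff: mean of compounds within the control limits plus 3 SD of those, cut at about 17% in these data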;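 note: 0% = plate median of compound wells and 100% = probe without SIAE protein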
HTRA1 inhibitor – inhibitors of human serine peptidase HTRA1 | inhibition, % at 5.96 µM | AID 504803 | 340,000 compounds, 0.5% hits | recombinant HTRA1, FP-rhodamine activity-based probe, fluorescence polarization; in the data active = inhibition above about 36%;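 note: 0% = enzyme with DMSO and 100% = wells lacking enzyme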
Target sequence (Q92743 whole entry, looked up): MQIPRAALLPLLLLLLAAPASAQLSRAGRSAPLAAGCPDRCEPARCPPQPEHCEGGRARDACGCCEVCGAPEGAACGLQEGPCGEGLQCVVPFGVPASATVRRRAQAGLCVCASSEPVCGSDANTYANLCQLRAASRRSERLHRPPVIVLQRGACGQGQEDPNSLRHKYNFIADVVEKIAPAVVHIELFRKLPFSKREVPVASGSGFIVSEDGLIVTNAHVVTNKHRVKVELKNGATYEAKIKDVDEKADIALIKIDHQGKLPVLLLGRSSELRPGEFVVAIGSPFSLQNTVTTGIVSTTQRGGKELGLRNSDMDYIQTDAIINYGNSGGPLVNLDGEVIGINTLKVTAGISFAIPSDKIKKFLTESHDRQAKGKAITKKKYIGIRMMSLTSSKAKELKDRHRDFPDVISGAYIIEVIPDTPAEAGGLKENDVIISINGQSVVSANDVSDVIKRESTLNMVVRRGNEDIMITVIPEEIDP
ABHD4 inh – inhibits mouse alpha/beta hydrolase domain 4 | Q8VD66 | purified mABHD4, FP-Rh probe fluorescence polarization | inhibition, % at 8.92 µM | 370,000 compounds, 0.54% hits | AID 720543;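 active = inhibition exceeding the mean over every tested compound plus 3 SD, cut at about 30% in these data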;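 note: 0% = plate median of compound wells and 100% = S159A mutant with DMSO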
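Test system: mABHD4 protein | Buffer or medium: HEPES pH 7.0 buffer, 150 mM NaCl, 0.01% Pluronic F-127 | Probe or stimulus: FP-Rh fluorescent activity-based probe, added after compound pre-incubation | Timing: Pre-incubation 45 min, probe exposure 60 min, at 25 °C | Technique: Fluorescence polarization, excitation 525 nm, emission 598 nm, BODIPY TMR filters | Repeats: Single well per compound (singlicate)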
rCAG binder – r(CAG) repeat RNA binding | TO-PRO-1 dye displacement fluorescence | inhibition, % at 3 µM | 370,000 compounds, 1.3% hits;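 active = inhibition above the plate cutoff, the mean of all test compounds on that plate plus 3 SD, cut at about 35% in these data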;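 note: 0% = DMSO alone and 100% = 100 µM mitoxantrone as full dye displacement; higher means more dye released from RNA so lower well fluorescence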
TCR-CD3 inh – inhibitors of human TCR-CD3 interaction; inhibition, % at 9.4 µM; 360,000 compounds, 0.37% hits; AID 651800; TAMRA-labeled TCR probe fluorescence, biochemical; in the data active = inhibition above about 19%;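 note: recombinant mutant TCR 2C K166C tagged with TAMRA read by polarization; 0% = receptor in buffer alone and 100% = receptor with positive control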
rCAG binder conf – r(CAG) RNA repeat binding, confirmation | shares compounds with rCAG binder | TO-PRO-1 dye displacement fluorescence | inhibition, % at 3 µM | 4,300 compounds, 70% hits | AID 652065;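 active = inhibition above a per-plate cutoff, the mean inhibition of sample wells plus 3 SD, cut at about 35% in these data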;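 note: loss of TO-PRO-1 fluorescence as compound displaces dye from 1x1 AA loop RNA; 0% = DMSO only wells and 100% = 100 µM mitoxantrone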
DNA CAG counter – DNA CAG dye complex inhibition counter-screen; d(CAG) DNA oligo TO-PRO-1 dye displacement, fluorescence; shares compounds with rCAG binder; 4,300 compounds, 94% hits; inhibition, % at 3 µM;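 active = inhibition above its plate's cutoff, the mean test-well inhibition plus 3 SD, cut at about 4.8% in these data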;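 note: 0% = DNA dye mix with DMSO and 100% = 100 µM mitoxantrone; hits displace the dye from DNA and so lower well fluorescence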
DNA CAG DR – counter-screen for rCAG binders: inhibitors of DNA CAG TO-PRO-1 complex. shares compounds with rCAG binder. DNA CAG/GTC duplex TO-PRO-1 dye displacement fluorescence. IC50, µM. 250 compounds, 20% hits; in the data active = IC50 below about 10 µM
* marks the source's active call; other numbers are inactive results; . = no result given. Sampled rows, rich in hits. Any-hit rate of the full collection: about 2.5%.

SMILES	SIAE primary	HTRA1 inhibitor	ABHD4 inh	rCAG binder	TCR-CD3 inh	rCAG binder conf	DNA CAG counter	others
C[C@H](CCC(=O)O)[C@H]1CC[C@H]2[C@@H]3[C@H](O)C[C@@H]4C[C@H](O)CC[C@]4(C)[C@H]3CC[C@]12C	-5	-6	4	37*	8	31	4
CC(=O)C1=CCC(c2ccc(C)cc2)N(S(=O)(=O)c2ccc(Cl)cc2)C1 (centres undefined)	-8	.	-2	4	-2	.	.
COc1cc([C@@H]2CC=C(C(=O)O)[C@H](c3ccc(Cl)cc3)N2S(=O)(=O)c2ccc(C)cc2)cc(OC)c1OC	-7	-13	17	35*	4	34	7.6*
Cc1c(Cl)cccc1NC(=O)CCCn1nc([N+](=O)[O-])cc1C	-5	-2	1	-3	-8	.	.
COc1cc(=O)oc(-c2ccccc2)c1C(C)=O	-1	-1	-1	-2	8	.	.
COc1ccc(C(C2C(=O)CC(C)(C)CC2=O)C2C(=O)CC(C)(C)CC2=O)cc1COCC(F)(F)F	2	8	9	-1	-3	.	.
O=C(CSc1cc([N+](=O)[O-])cc(S(=O)(=O)Cc2ccccc2)c1)NC1CC1	7	2	-1	56*	-2	5	5.6*
COc1ccc(O)c(/C=N/n2c(-c3ccco3)csc2=Nc2cccnc2)c1	10	-2	18	3	-1	.	.
CC(C)=CCc1c2c(c3occ(-c4ccc(O)cc4)c(=O)c3c1O)C=CC(C)(C)O2	-12	-8	-17	36*	2	31	13*
O=C(Cn1nnc(-c2cc(C(F)(F)F)cc(C(F)(F)F)c2)n1)NNC(=S)Nc1ccc(Cl)cc1	0	0	1	66*	-6	53*	21*
COc1ccc(-c2cc(=O)c3c(O)cc(O)cc3o2)cc1	-20	-9	-1	6	-1	.	.
COc1ccc(NS(=O)(=O)c2cc([N+](=O)[O-])ccc2NN=Cc2ccccc2OCC(=O)O)cc1	-7	-16	6	85*	7	88*	63*
CC(=O)Nc1ccc(S(=O)(=O)/N=C2/NC(=O)/C(=C\c3ccco3)S2)cc1	-45	-4	15	57*	15	30	11*
Cc1[nH][nH]c(=O)c1C(c1ccc(-c2ccc(F)cc2)o1)c1c(C)[nH][nH]c1=O	4	1	5	14	-4	.	.
Cc1cc(C)n(-c2ccc(Cl)c(C(=O)Nc3ccc(OC(F)(F)F)cc3)n2)n1	-1	0	5	0	-2	.	.
Cn1c2ccccc2c2cc(/C=C(\NC(=O)c3ccccc3)C(=O)O)ccc21	-4	-1	4	37*	5	26	8.0*
Cc1ccc(S(=O)(=O)N2C(c3ccc(Cl)c(Cl)c3)CC=C(C(=O)O)C2c2ccc(Cl)cc2)cc1 (centres undefined)	-16	.	5	82*	-8	83*	52*
CCN1C(=O)/C(=C\c2ccc(-c3ccc([N+](=O)[O-])cc3OC)o2)SC1=Nc1cccc(C(=O)O)c1	17	-25	29	63*	12	84*	50*
COc1cc(Br)cc(/C=N/NC(=O)Cc2ccccc2)c1O	12	19	6	10	-1	.	.
Cc1cc(N2C(=O)C(O)=C(C(=O)c3cc4ccccc4o3)C2c2cccc(Cl)c2)no1 (centres undefined)	-6	-34	2	60*	-12	71*	32*	DNA CAG DR=5.7*
CC1=NN(c2nc(-c3ccc(C#N)cc3)cs2)C(=O)C1	4	.	-3	20	1	.	.
CN(C)c1ccnc(Nc2ccccc2)c1C#N	5	.	-3	-1	0	.	.
